PAFAH1B3 FP inh: PAFAH1B3 (human) inhibition | inhibition, % at 3.39 µM | 340,000 compounds, 0.28% hits | Q15102 | recombinant PAFAH1B3, FP-rhodamine probe, fluorescence polarization;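 active = inhibition above the screen-wide average of all tested compounds plus 3 SD, cut at about 25% in these data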
Target sequence (Q15102 whole entry, looked up): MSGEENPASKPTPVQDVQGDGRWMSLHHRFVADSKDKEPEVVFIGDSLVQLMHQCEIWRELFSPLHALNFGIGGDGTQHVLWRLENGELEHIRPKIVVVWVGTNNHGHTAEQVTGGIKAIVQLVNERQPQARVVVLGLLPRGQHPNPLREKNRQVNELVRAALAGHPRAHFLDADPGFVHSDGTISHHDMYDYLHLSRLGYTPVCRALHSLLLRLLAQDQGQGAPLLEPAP
TDP2 inh: blocks human TDP2 phosphodiesterase activity; O95551; recombinant TDP2, T5PNP hydrolysis, p-nitrophenol absorbance 415 nm; inhibition, % at 12.8 µM; 370,000 compounds, 0.34% hits;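 active = inhibition above the mean of all tested compounds plus 3 SD, set per campaign, cut at about 25% in these data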
Target sequence (O95551 whole entry, looked up): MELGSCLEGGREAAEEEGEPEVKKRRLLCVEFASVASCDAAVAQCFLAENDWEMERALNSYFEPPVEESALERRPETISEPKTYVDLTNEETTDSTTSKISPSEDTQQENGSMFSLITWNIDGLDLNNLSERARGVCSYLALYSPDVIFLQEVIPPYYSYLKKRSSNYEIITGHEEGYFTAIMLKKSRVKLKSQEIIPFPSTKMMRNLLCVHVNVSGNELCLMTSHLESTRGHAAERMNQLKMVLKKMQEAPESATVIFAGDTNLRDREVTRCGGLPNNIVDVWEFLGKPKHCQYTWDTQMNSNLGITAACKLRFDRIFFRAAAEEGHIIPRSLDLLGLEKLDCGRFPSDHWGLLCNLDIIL
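Material: recombinant human TDP2; quantity: TDP2 enzyme at 120 nM final; medium: Tris-HCl pH 7.5 with MgCl2; compound: single concentration, 12.8 µM nominal, with 1% DMSO; incubation: 2 h enzyme incubation at 37 °C; signal: epi absorbance; measure: percent inhibition; benchmarks: high control without enzyme, low control DMSO plus TDP2; repeats: singlicate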
PAFAH2 inh: PAFAH2 (human) inhibition | recombinant PAFAH2, FP-rhodamine activity probe, fluorescence polarization | inhibition, % at 3.39 µM | 340,000 compounds, 0.99% hits;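 active = inhibition above the mean over all tested compounds plus 3 SD, cut at about 30% in these data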;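 also: inhibitors block probe labeling of enzyme so polarization drops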
PAFAH1B2 FP inh: blocks human PAF acetylhydrolase 1b catalytic subunit 2. P68402. recombinant PAFAH1B2, FP-rhodamine activity probe, fluorescence polarization. inhibition, % at 3.39 µM. 340,000 compounds, 1.2% hits. AID 492953;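 active = inhibition above the mean of all tested compounds plus 3 SD, cut at about 24% in these data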
Apaf1 inhib: inhibitors of human Apaf-1 apoptosome | AID 489030 | inhibition, % at 20 µM | 330,000 compounds, 0.71% hits | O14727 | reconstituted apoptosome caspase-3 activity, DEVD-Rh110 fluorescence; active = inhibition of at least 40% at 20 µM
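detection = Rh110 fluorescence intensity | test system = biochemical Apaf-1 apoptosome reconstitution | also added = cytochrome c and DEVD-Rh110 substrate | schedule = 30 min plus 50 min, RT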
A number is an active result; 0 = inactive; - = no result given. Most compounds without a hit are left out; they make up all but 2.3% or so of the library.

SMILES	PAFAH1B3 FP inh	TDP2 inh	PAFAH2 inh	PAFAH1B2 FP inh	Apaf1 inhib
CC(C)CN1C(=O)[C@]2(CC(=O)N(C)C2c2ccccc2)c2cc(-n3cc(C4=CCCCC4)nn3)ccc21 (stereo partly drawn)	-	0	-	-	-
CC(=O)Nc1ccc(S(=O)(=O)N2CCC(C(=O)NCCc3ccc(Cl)cc3)CC2)cc1	0	0	0	27	0
CC(N=Cc1cc([N+](=O)[O-])ccc1O)c1ccccc1 (stereo not drawn)	0	0	0	0	0
CCCC[C@H]1C2CC(OC(=O)Nc3cc(C)cc(C)c3)C(C2)[C@H]2CCCCN21 (stereo partly drawn)	-	0	-	-	-
O=[N+]([O-])c1cccc(C2=Nn3c(nnc3-c3ccccc3)SC2)c1	-	0	-	-	-
Cc1ccc(NC(=O)COC(=O)c2cc(Cl)cc(Cl)c2)c(Br)c1	0	0	0	0	0
O=C(O)c1ccc(Nc2nc(-c3ccccc3)cs2)cc1	0	0	0	25	0
Cc1ccc(O)c(N=Cc2cc(Cc3ccccc3)cc([N+](=O)[O-])c2O)c1	0	0	0	34	0
CC(C)Oc1ccc(S(=O)(=O)N2CCOCC2)cc1NC(=O)CC1CCCC1	0	0	0	0	0
CC(=O)N1CCc2c1cccc2S(=O)(=O)NC(CC(C)C)C(=O)Nc1ccccc1C (stereo not drawn)	-	0	-	-	-
Cc1cc(C)c(S(=O)(=O)/N=C2/C=C(Sc3ncn[nH]3)C(=O)c3ccccc32)cc1C	48.6	66.5	47.4	71.8	-
COc1cccc(/C=C/C(=O)OCC(=O)Nc2ccc3[nH]c(=O)[nH]c3c2)c1OC	0	0	0	0	0
CC(=O)NS(=O)(=O)c1ccc(NS(=O)(=O)c2ccc3ccccc3c2)cc1	0	0	0	29	0
COc1ccccc1NC(=O)c1cc2cc(Br)ccc2cc1O	29	0	0	0	-
CCn1c(C)cc(/C=C2\NC(=O)N(Cc3ccc(Cl)cc3)C2=O)c1C	0	0	0	0	0
CN(CCCOC(=O)CC1C=CCC1)C1CN(Cc2cn(Cc3ccccc3Cl)nn2)S(=O)(=O)C1 (stereo not drawn)	-	0	-	-	-
O=c1oc(Cl)c(Cl)c2ccccc12	0	0	35	0	0
CCCCCCCCN1CCS(=O)(=O)N(Cc2ccccc2)C(C(=O)OC)C1 (stereo not drawn)	-	0	-	-	-
CN(C)c1ccc(Cl)cc1N	0	0	0	0	0
CC(=O)Oc1cc(C(=O)OCC(=O)NC23CC4CC(CC(C4)C2)C3)cc(OC(C)=O)c1OC(C)=O	0	0	88	65	-
C#CCCC(=O)Nc1sc2c(c1-c1nc3ccccc3s1)CCN(C(C)C)C2	-	0	-	-	-
CCCCCCCc1ccc(C2NC(=S)NC3=C2C(=O)c2ccccc23)cc1 (stereo not drawn)	-	-	-	-	44.1
CC(CCN1CCC(C(O)(c2ccccc2)c2ccccc2)CC1)Oc1cccc(C(F)(F)F)c1 (stereo not drawn)	-	0	-	-	-
CCCn1c(SCC(N)=O)nc2c(c1=O)C1(CCCC1)Cc1ccccc1-2	0	0	0	0	0
C/C(=N\OC(=O)c1ccc(Cl)c(Cl)c1)c1sc(C)nc1C	0	0	0	0	0
SMILES	PAFAH1B3 FP inh	TDP2 inh	PAFAH2 inh	PAFAH1B2 FP inh	Apaf1 inhib
CC(/C=C1\SC(=S)N(NC(=O)c2ccc(C)cc2)C1=O)=C\c1ccccc1	0	-	0	0	0
O=C(CSc1nc2ccccc2c(=O)[nH]1)c1ccc(O)c(O)c1	0	0	49	0	0
CCCCCCCC(=O)N[C@H]1CC[C@@]23CCCN2C(=O)CCC[C@H]3[C@H]1C	-	0	-	-	-
O=C(CSc1nc2ccccc2n1CCc1ccccc1)c1ccc(O)c(O)c1	0	0	55	28	-
O=C(CSc1nnc(SCc2ccccc2)s1)N/N=C/c1c[nH]c2ccccc12	0	0	0	0	-
CCOc1ncccc1C(=O)OCC(=O)Nc1ccc(C(C)C)cc1	0	0	51	0	0
Cc1ccc2c(c1)/C(=N/OC(=O)c1ccc(F)cc1)CCS2	0	0	0	0	0
Cc1ccc2[nH]c(O)c(N=NC(=O)c3ccc(NS(=O)(=O)c4cccs4)cc3)c2c1	0	0	0	26	0
CC(C)(C)c1ccc(C(=O)NCCC(=O)N2CCCC2)cc1	0	0	0	0	0
O=C1Nc2ccc(C(F)(F)F)cc2N2CCCC12 (stereo not drawn)	-	-	-	-	0
CCCCOc1ccc(C2OC34CCCCC3C(C#N)(C#N)C2(C#N)C(=N)O4)cc1 (stereo not drawn)	57	-	42	39	0
CC(NC(=O)c1ccccc1F)C12CC3CC(CC(C3)C1)C2 (stereo not drawn)	0	0	0	27	0
Cc1cc(C)c(NS(=O)(=O)c2ccc3c(c2)NC(=O)CCS3)c(C)c1	0	0	0	0	0
CCOc1ccc(C(=O)N/N=C(/C)C2C(=O)c3ccccc3C2=O)cc1	0	0	0	0	0
C#CCOCCOCCOCCNc1nc(N2CCN(C(=O)CCCCCCCCCCNC(=O)[C@H](CCCCN)n3cc(CCO)nn3)CC2)nc(N2CCN(C(=O)CCCCCCCCCCNC(=O)[C@H](CCCN=C(N)N)n3cc(C[C@@H](C)CC)nn3)CC2)n1	0	-	0	0	78
O=C(NNC(=O)c1cc2ccccc2cc1O)Nc1ccc(Br)cc1	0	0	0	0	0
O=S1(=O)c2ccc(Br)cc2OC[C@H](Cc2ccccc2)N1Cc1cn(Cc2ccc(C(F)(F)F)cc2)nn1	-	0	-	-	-
Cc1cc(NC(=O)CSc2nc(CCC3CCCC3)nc3ccccc23)no1	0	0	0	0	0
Cc1nnsc1C(=O)NC(C)C12CC3CC(CC(C3)C1)C2 (stereo not drawn)	0	0	0	29	0
COCCn1c(=S)[nH]c2sc3c(c2c1=O)CCC(C)C3 (stereo not drawn)	0	0	0	0	0
O=C(O)c1cccc(-c2ccc(/C=N/NC(=O)c3cccnc3)o2)c1	0	0	0	0	0
O=C1Nc2ccccc2N2CCCC12 (stereo not drawn)	-	-	-	-	78
Cc1ccc(C(=O)NNC(=O)C2CCN(S(=O)(=O)c3ccc(Cl)cc3)CC2)cc1	0	0	0	26	0
C#CCOCCOCCOCCNc1nc(N2CCN(C(=O)CCCCCCCCCCNC(=O)[C@H](CO)n3cc(CCCSC)nn3)CC2)nc(N2CCN(C(=O)CCCCCCCCCCNC(=O)[C@H](CCCCN)n3cc(C[C@@H](C)CC)nn3)CC2)n1	-	-	-	-	68
O=C(COC(=O)CCSc1ccccc1)Nc1cc(F)ccc1F	0	0	0	32	0
C#CCOCCOCCOCCNc1nc(N2CCN(C(=O)CCCCCCCCCCNC(=O)Cn3cc(C[C@@H](C)O)nn3)CC2)nc(N2CCN(C(=O)CCCCCCCCCCNC(=O)[C@H](CCCCN)n3cc(C[C@@H](C)CC)nn3)CC2)n1	0	-	0	0	71
CC(NC(=O)c1cc2cc(Br)ccc2oc1=N)c1ccccc1 (stereo not drawn)	0	0	0	37	0
CCc1n[nH]c(=S)n1/N=C/c1cc(Br)c(O)c(OC)c1	0	0	0	0	0
COc1cccc(=O)c2c(C)n(C)c(C)c12	0	0	0	0	0
CC(=O)N1CCOc2ccc(S(=O)(=O)NCc3ccc(C)cc3)cc21	0	0	0	34	0

Compound activity from PubChem BioAssay.
